Activity calls are given as the source filed them. The calls are words filed in the database; no cut-off is given here. Non-standard residues stand in square brackets, D forms with d. Residues, ends and D or L forms follow the SMILES beside them. *: point of attachment. dPhe(4-CF3) = N[C@H](Cc1ccc(C(F)(F)F)cc1)C(=O)O; dBip = N[C@H](Cc1ccc(-c2ccccc2)cc1)C(=O)O; dPhe(3-Cl) = N[C@H](Cc1cccc(Cl)c1)C(=O)O; dPhe(3-Me) = Cc1cccc(C[C@@H](N)C(=O)O)c1; dPhe(4-Cl) = N[C@H](Cc1ccc(Cl)cc1)C(=O)O; dPhe(4-Me) = Cc1ccc(C[C@@H](N)C(=O)O)cc1; dPhe(2-Me) = Cc1ccccc1C[C@@H](N)C(=O)O; dPhe(3-F) = N[C@H](Cc1cccc(F)c1)C(=O)O; dPhe(4-F) = N[C@H](Cc1ccc(F)cc1)C(=O)O; 2Nal = N[C@@H](Cc1ccc2ccccc2c1)C(=O)O; dPhe(2-F) = N[C@H](Cc1ccccc1F)C(=O)O; dIgl = N[C@@H](C(=O)O)C1Cc2ccccc2C1; d(hPhe) = N[C@H](CCc1ccccc1)C(=O)O; Bn = c1ccc(C*)cc1; NHOH = ON*
Columns and labels:
[1] = target: T1, Macrophage metalloelastase (Homo sapiens, UniProt P39900); experiment: Inhibition of recombinant human MMP12 catalytic domain (Gly106 to Gly263 residues) expressed in Escherichia coli BL21 Codon Plus cells using 5-FAM/QXL520 FRET peptide as substrate preincubated for 15 mins followed by substrate addition and measured at 3 mins interval for 60 mins by fluorescence assay
Target sequence in this assay (P39900 whole entry, the tested form may be a part): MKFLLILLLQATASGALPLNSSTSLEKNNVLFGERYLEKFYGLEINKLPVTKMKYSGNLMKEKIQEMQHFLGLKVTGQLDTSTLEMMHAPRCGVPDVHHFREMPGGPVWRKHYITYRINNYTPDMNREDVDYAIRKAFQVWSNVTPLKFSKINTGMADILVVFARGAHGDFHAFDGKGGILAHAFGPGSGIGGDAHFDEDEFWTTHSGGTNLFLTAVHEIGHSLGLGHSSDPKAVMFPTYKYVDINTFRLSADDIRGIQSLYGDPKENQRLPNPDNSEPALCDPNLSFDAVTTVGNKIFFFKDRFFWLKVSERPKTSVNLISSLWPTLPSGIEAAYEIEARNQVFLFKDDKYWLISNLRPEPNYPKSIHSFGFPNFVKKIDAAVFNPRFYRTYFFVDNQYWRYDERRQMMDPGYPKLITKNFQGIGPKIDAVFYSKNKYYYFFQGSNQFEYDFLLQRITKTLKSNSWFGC

[2] = target: T1, Macrophage metalloelastase; experiment: Binding affinity to recombinant human 15N-labelled MMP12 catalytic domain (Gly106 to Gly263 residues) expressed in Escherichia coli BL21 Codon Plus cells assessed as ratio of peak intensities of L212 and I220 in bound versus the unbound form at 10 uM by 1D-1H NMR analysis
Target sequence in this assay (P39900 106-470 limits assumed): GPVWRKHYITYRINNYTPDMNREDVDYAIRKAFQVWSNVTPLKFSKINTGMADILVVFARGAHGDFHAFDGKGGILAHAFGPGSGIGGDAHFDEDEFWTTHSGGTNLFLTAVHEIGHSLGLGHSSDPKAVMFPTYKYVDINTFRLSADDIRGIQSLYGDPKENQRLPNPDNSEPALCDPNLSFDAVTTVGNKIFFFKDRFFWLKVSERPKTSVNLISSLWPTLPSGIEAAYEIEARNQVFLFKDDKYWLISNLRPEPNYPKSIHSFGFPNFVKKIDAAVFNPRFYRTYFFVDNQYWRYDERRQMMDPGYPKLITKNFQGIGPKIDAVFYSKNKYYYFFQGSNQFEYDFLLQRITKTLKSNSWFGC

[3] = test system: Mus musculus; experiment: Protection against porcine elastase-induced emphysema in ip dosed C57BL/6 mouse model assessed as effect on total BALF cellularity/influx administered once daily for 7 days measured 21 days post initial elastase instillation; format: functional, organism-based; settings: time 19.0 day
Outline: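 Same elastase and dosing scheme as line 10 (C57BL/6, intranasal 0.9 U PPE, daily i.p. for 7 days from day 2). At day 21 BAL cell pellet taken up in 200 μl PBS and counted on a hemocytometer. Cytospin differentials of 300 cells per slide. Two-way ANOVA with Tukey post-hoc.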

[4] = test system: Mus musculus; experiment: Protection against porcine elastase-induced emphysema in ip dosed C57BL/6 mouse model assessed as decrease in emphysema-like pathology administered once daily for 7 days measured 21 days post initial elastase instillation by H and E staining based light microscopic analysis; format: functional, organism-based; settings: time 19.0 day
Outline: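 Male and female C57BL/6 mice, 6–8 weeks, given one intranasal dose of 0.9 U porcine pancreatic elastase in 50 μl PBS (saline controls). From day 2, daily i.p. vehicle or inhibitor for 7 days. At day 21 lungs formalin-inflated at 20 cm pressure, paraffin-embedded, H&E-stained and imaged at 10x. Mean linear intercept = line length/alveolar wall intersections. Two-way ANOVA with Tukey.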

[5] = target: Collagenase 3 (Homo sapiens) (UniProt P45452); experiment: Inhibition of recombinant human 6His-tagged MMP13 catalytic domain (104 to 274 residues) expressed in Escherichia coli at 4 to 25 nM using 5-FAM/QXL520 FRET peptide as substrate preincubated for 15 mins followed by substrate addition and measured at 3 mins interval for 60 mins by fluorescence assay; settings: dose nM 4-25, time 75.0 min
Outline: (§1)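 Catalytic domains, 10 ng enzyme, preincubated with inhibitor 15 min at RT. FRET substrate (SensoLyte 520 kit) then added, fluorescence read every 3 min for 60 min. Inhibitors at 25 nM or 4 nM; percent inhibition reported.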

[6] = target: Matrix metalloproteinase-9 (Homo sapiens) (UniProt P14780); experiment: Inhibition of recombinant human 6His-tagged MMP9 catalytic domain (112 to 445 residues) expressed in Escherichia coli at 4 to 25 nM using 5-FAM/QXL520 FRET peptide as substrate preincubated for 15 mins followed by substrate addition and measured at 3 mins interval for 60 mins by fluorescence assay; settings: dose nM 4-25, time 75.0 min; outline: as §1
Sequence of Matrix metalloproteinase-9 (Homo sapiens) (P14780 whole entry, the tested form may be a part): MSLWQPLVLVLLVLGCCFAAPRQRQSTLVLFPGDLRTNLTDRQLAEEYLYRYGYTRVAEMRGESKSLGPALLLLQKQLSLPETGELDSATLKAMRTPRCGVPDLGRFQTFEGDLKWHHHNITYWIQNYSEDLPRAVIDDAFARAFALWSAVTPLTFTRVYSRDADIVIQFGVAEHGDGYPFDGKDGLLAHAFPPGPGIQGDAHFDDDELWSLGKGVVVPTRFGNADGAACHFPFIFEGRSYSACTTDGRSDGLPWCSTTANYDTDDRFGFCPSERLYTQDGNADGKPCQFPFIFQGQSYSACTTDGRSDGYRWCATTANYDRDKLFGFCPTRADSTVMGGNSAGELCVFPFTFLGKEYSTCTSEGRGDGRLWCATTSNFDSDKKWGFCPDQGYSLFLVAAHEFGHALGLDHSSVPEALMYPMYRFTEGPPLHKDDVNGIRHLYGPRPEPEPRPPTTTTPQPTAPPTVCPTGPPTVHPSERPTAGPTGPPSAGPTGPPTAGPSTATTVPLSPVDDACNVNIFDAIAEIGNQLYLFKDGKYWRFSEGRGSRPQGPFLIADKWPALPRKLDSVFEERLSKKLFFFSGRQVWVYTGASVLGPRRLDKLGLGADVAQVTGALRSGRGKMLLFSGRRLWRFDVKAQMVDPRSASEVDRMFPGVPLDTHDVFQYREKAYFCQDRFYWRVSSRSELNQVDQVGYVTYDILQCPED

[7] = target: Matrix metalloproteinase-14 (Homo sapiens) (UniProt P50281); experiment: (§2) Inhibition of recombinant human His-tagged MMP14 expressed in Escherichia coli at 4 to 25 nM using 5-FAM/QXL520 FRET peptide as substrate preincubated for 15 mins followed by substrate addition and measured at 3 mins interval for 60 mins by fluorescence assay; settings: dose nM 4-25, time 75.0 min; outline: as §1
[8] = target: Stromelysin-1 (Homo sapiens) (UniProt P08254); experiment: as §2, with “MMP3 catalytic domain (Pro19 to Glu271 residues)” for “MMP14”; settings: dose nM 4-25, time 75.0 min; outline: as §1
Sequence of Stromelysin-1 (Homo sapiens) (P08254 100-477 limits assumed): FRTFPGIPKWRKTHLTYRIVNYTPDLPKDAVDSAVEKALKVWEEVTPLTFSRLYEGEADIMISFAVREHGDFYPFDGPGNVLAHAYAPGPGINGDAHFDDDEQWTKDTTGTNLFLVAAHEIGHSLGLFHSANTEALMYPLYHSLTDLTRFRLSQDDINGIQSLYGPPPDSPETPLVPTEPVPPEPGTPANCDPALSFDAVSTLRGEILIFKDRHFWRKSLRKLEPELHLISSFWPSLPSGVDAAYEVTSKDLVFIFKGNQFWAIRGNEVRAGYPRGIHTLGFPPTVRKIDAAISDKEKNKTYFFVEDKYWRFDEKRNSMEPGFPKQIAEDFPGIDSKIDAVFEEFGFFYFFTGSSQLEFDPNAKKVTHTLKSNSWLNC

[9] = target: T1, Macrophage metalloelastase; experiment: Potency index, ratio of MMP408 IC50 to test compound IC50 for inhibition of recombinant human MMP12 catalytic domain (Gly106 to Gly263 residues) expressed in Escherichia coli BL21 Codon Plus cells
Target sequence in this assay (P39900 106-470 limits assumed): as the sequence (P39900 106-470 limits assumed) above

[10] = target: T2, Interstitial collagenase (Homo sapiens) (UniProt P03956); experiment: Inhibition of recombinant human 6His-tagged MMP1 catalytic domain (106 to 261 residues) expressed in Escherichia coli at 4 to 25 nM using 5-FAM/QXL520 FRET peptide as substrate preincubated for 15 mins followed by substrate addition and measured at 3 mins interval for 60 mins by fluorescence assay; settings: dose nM 4-25, time 75.0 min; outline: as §1
T2 sequence (whole entry): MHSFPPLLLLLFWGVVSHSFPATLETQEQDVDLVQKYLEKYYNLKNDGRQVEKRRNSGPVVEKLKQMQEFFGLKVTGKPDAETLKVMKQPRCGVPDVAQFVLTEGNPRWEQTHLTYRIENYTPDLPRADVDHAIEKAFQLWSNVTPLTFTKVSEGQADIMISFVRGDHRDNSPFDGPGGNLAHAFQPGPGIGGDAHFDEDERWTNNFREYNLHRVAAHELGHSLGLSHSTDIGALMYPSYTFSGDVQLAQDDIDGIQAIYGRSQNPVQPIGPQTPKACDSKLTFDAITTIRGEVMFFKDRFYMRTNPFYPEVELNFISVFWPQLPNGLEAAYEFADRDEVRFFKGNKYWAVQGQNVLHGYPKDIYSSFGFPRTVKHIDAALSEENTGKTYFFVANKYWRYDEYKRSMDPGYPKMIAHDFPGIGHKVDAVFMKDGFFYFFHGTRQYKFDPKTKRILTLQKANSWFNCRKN

[11] = Half life in Balb/c mouse at 30 mg/kg, ip by LC-MS/MS analysis; format: ADME, organism-based; settings: in vivo
Outline: (§3)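 Single i.p. dose of 30 mg/kg to 5 Balb-C mice (22–26 g) in 10% DMSO, 40% PEG400, 10% (2-hydroxypropyl)-β-cyclodextrin in PBS. Retro-orbital blood taken at 30 min, 1, 2, 4, 8 and 24 h. Plasma drug measured by extraction and LC/MS against a calibration curve of purified agent.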

[12] = Cmax in Balb/c mouse at 30 mg/kg, ip by LC-MS/MS analysis; format: ADME, organism-based; parameters: route intraperitoneal, dose 30 mg/kg; settings: in vivo; outline: as §3
[13] = Tmax in Balb/c mouse at 30 mg/kg, ip by LC-MS/MS analysis; format: ADME, organism-based; settings: in vivo; outline: as §3
[14] = Ratio of Cmax in Balb/c mouse at 30 mg/kg, ip to IC90 for inhibition of recombinant human MMP12 catalytic domain (Gly106 to Gly263 residues) expressed in Escherichia coli BL21 Codon Plus cells; format: organism-based; settings: in vivo

| IC50 [1] | Ratio [2] | Structure (SMILES) | also measured |
| --- | --- | --- | --- |
| 36.1 nM | 1 | CC(=O)N[C@@H](COCc1ccccc1)C(=O)N[C@H](CCc1ccccc1)C(=O)N[C@H](Cc1ccc(OC(C)=O)cc1)C(=O)NO (Ac-Ser(Bn)-[d(hPhe)]-[dY](Ac)-{NHOH}) | – |
| 35.5 nM | > 1 | CC(=O)N[C@@H](COCc1ccccc1)C(=O)N[C@H](CCc1ccccc1)C(=O)N[C@H](Cc1cccc(C)c1)C(=O)NO (Ac-Ser(Bn)-[d(hPhe)]-[dPhe(3-Me)]-{NHOH}) | – |
| – | inactive | CC(=O)N[C@@H](COCc1ccccc1)C(=O)N[C@@H](C(=O)N[C@H](Cc1ccccc1)C(=O)NO)C1Cc2ccccc2C1 (Ac-Ser(Bn)-[dIgl]-[dF]-{NHOH}) | – |
| – | < 1 | CC(=O)N[C@@H](COCc1ccccc1)C(=O)N[C@H](CCCc1ccccc1)C(=O)N[C@H](Cc1ccccc1)C(=O)NO | – |
| 20.9 nM | > 1 | CC(=O)N[C@@H](COCc1ccccc1)C(=O)N[C@H](CCc1ccccc1)C(=O)N[C@H](Cc1ccc(C)cc1)C(=O)NO (Ac-Ser(Bn)-[d(hPhe)]-[dPhe(4-Me)]-{NHOH}) | – |
| 42.1 nM | > 1 | CC(=O)N[C@@H](COCc1ccccc1)C(=O)N[C@H](CCc1ccccc1)C(=O)N[C@H](Cc1ccc(O)cc1)C(=O)NO (Ac-Ser(Bn)-[d(hPhe)]-[dY]-{NHOH}) | – |
| 47.2 nM | > 1 | CC(=O)N[C@@H](COCc1ccccc1)C(=O)N[C@H](CCc1ccccc1)C(=O)N[C@H](Cc1cccc(Cl)c1)C(=O)NO (Ac-Ser(Bn)-[d(hPhe)]-[dPhe(3-Cl)]-{NHOH}) | – |
| – | – | COC(=O)Nc1ccc2oc3cc(S(=O)(=O)N[C@@H](C(=O)O)C(C)C)ccc3c2c1 | Activity [3]: inactive; Activity [4]: Active |
| 4.4 nM | – | COc1ccc(CCC[C@H](NC(=O)CN2CCOCC2)C(=O)N[C@H](CCc2ccc(OC)cc2)C(=O)N[C@H](Cc2ccc(C)cc2)C(=O)NO)cc1 | inhibition [5]: inactive; inhibition [6]: inactive; Activity [3]: inactive; inhibition [7]: inactive; inhibition [8]: Active; Ratio IC50 [9]: > 5; inhibition [10]: inactive; Activity [4]: Active |
| 27.8 nM | > 1 | CC(=O)N[C@@H](COCc1ccccc1)C(=O)N[C@H](CCc1ccccc1)C(=O)N[C@H](Cc1ccccc1F)C(=O)NO (Ac-Ser(Bn)-[d(hPhe)]-[dPhe(2-F)]-{NHOH}) | – |
| 57.1 nM | 1 | CC(=O)N[C@@H](COCc1ccccc1)C(=O)N[C@H](CCc1ccccc1)C(=O)N[C@H](Cc1ccc(C(F)(F)F)cc1)C(=O)NO (Ac-Ser(Bn)-[d(hPhe)]-[dPhe(4-CF3)]-{NHOH}) | – |
| 16.3 nM | > 1 | COc1ccc(CC[C@@H](NC(=O)[C@H](COCc2ccccc2)NC(C)=O)C(=O)N[C@H](Cc2ccccc2)C(=O)NO)cc1 | – |
| 35.1 nM | > 1 | CC(=O)N[C@@H](COCc1ccccc1)C(=O)N[C@H](CCc1ccccc1)C(=O)N[C@H](Cc1ccc(Cl)cc1)C(=O)NO (Ac-Ser(Bn)-[d(hPhe)]-[dPhe(4-Cl)]-{NHOH}) | – |
| 20.5 nM | > 1 | COc1ccc(CCC[C@H](NC(C)=O)C(=O)N[C@H](CCc2ccccc2)C(=O)N[C@H](Cc2ccccc2)C(=O)NO)cc1 | – |
| 42 nM | > 1 | CC(=O)N[C@@H](COCc1ccccc1)C(=O)N[C@H](CCc1ccccc1)C(=O)N[C@H](Cc1ccc(F)cc1)C(=O)NO (Ac-Ser(Bn)-[d(hPhe)]-[dPhe(4-F)]-{NHOH}) | – |
| 2.4 nM | – | CNC(=O)[C@H](Cc1c[nH]c2ccccc12)NC(=O)[C@@H](CC(=O)NO)CC(C)C [ILOMASTAT] | inhibition [8]: Active |
| 138 nM | < 1 | CC(=O)N[C@@H](Cc1ccc2ccccc2c1)C(=O)N[C@H](CCc1ccccc1)C(=O)N[C@H](Cc1ccccc1)C(=O)NO (Ac-[2Nal]-[d(hPhe)]-[dF]-{NHOH}) | – |
| 75.9 nM | 1 | CC(=O)N[C@@H](COCc1ccccc1)C(=O)N[C@H](CCc1ccccc1)C(=O)N[C@H](Cc1ccc(F)c(F)c1F)C(=O)NO | – |
| 4.5 nM | – | COc1ccc(CC[C@@H](NC(=O)[C@H](CCCc2ccccc2)NC(=O)CN2CCOCC2)C(=O)N[C@H](Cc2ccc(C)cc2)C(=O)NO)cc1 | inhibition [5]: inactive; half-life [11]: 5 h; Cmax [12]: 580 nM; inhibition [6]: inactive; Activity [3]: inactive; Tmax [13]: 2 h; inhibition [7]: inactive; Ratio [14]: > 20; inhibition [8]: Active; Ratio IC50 [9]: > 5; inhibition [10]: inactive; Activity [4]: Active |
| 30.2 nM | > 1 | CC(=O)N[C@@H](COCc1ccccc1)C(=O)N[C@H](CCc1ccccc1)C(=O)N[C@H](Cc1cccc(F)c1)C(=O)NO (Ac-Ser(Bn)-[d(hPhe)]-[dPhe(3-F)]-{NHOH}) | – |
| 34.9 nM | 1 | CC(=O)N[C@@H](Cc1c[nH]c2ccccc12)C(=O)N[C@H](CCc1ccccc1)C(=O)N[C@H](Cc1ccccc1)C(=O)NO (HELM PEPTIDE1{[ac].W.[O=C([C@@H](CCc1ccccc1)N[*:1])[*:2]].[dF].[ON[*:1]]}$$$$V2.0) | – |
| 19.5 nM | > 1 | CC(=O)N[C@@H](CCCc1ccccc1)C(=O)N[C@H](CCc1ccccc1)C(=O)N[C@H](Cc1ccccc1)C(=O)NO | – |
| – | < 1 | CC(=O)N[C@@H](COCc1ccccc1)C(=O)N[C@H](CCc1ccccc1)C(=O)N[C@H](Cc1ccccc1C)C(=O)NO (Ac-Ser(Bn)-[d(hPhe)]-[dPhe(2-Me)]-{NHOH}) | – |
| 16.7 nM | 1 | CC(=O)N[C@@H](COCc1ccccc1)C(=O)N[C@H](CCc1ccc(C(F)(F)F)cc1)C(=O)N[C@H](Cc1ccccc1)C(=O)NO | – |
| 26.5 nM | > 1 | CC(=O)N[C@@H](COCc1ccccc1)C(=O)N[C@H](CCc1ccccc1)C(=O)N[C@H](Cc1ccccc1)C(=O)NO (Ac-Ser(Bn)-[d(hPhe)]-[dF]-{NHOH}) | inhibition [5]: inactive; inhibition [6]: inactive; inhibition [7]: inactive; inhibition [10]: inactive |
| – | inactive | CC(=O)N[C@@H](COCc1ccccc1)C(=O)N[C@H](Cc1ccc(-c2ccccc2)cc1)C(=O)N[C@H](Cc1ccccc1)C(=O)NO (Ac-Ser(Bn)-[dBip]-[dF]-{NHOH}) | – |

| Structure (SMILES) | IC50 [1] | Ratio [2] | also measured |
| --- | --- | --- | --- |
| CC(=O)N[C@@H](COCc1ccccc1)C(=O)N[C@H](CCc1ccccc1)C(=O)N[C@H](Cc1ccc(OS(=O)(=O)F)cc1)C(=O)NO | – | < 1 | – |
